# Compound activity (PubChem)
# KCNK9 block: human KCNK9 channel inhibition; hit rate 1.2% among 310,000; B-score at 10 µM; AID 488922; HEK293 KCNK9, FluxOR thallium flux fluorescence; active compounds read low;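 active means ratio B-score over 3 SD below the library mean, with starting fluorescence within 5 SD of its mean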;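 further: negative B-score means less thallium flux so channel inhibition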
# Target sequence (Q9NPC2 whole entry, looked up): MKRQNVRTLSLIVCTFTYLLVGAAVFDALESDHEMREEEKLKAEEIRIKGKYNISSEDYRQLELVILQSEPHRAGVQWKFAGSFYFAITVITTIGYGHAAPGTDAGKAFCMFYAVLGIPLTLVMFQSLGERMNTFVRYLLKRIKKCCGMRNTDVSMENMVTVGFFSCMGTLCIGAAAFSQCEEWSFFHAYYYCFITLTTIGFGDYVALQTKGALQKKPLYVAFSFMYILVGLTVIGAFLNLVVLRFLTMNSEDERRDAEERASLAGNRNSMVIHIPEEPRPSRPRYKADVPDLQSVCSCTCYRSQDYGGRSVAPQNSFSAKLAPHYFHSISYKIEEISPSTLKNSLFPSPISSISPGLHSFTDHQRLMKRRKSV
# Kir21 inh: Kir2.1 (mouse) channel inhibition. P35561. HEK293-Kir2.1, FluxOR thallium flux fluorescence; active compounds read low. B-score at 10 µM. hit rate 0.85% among 310,000. AID 1672;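 active means fluorescence ratio B-score at or below minus 3 SD of library scores, with starting-brightness B-score within 2 SD, cut at about -4.2 in these data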;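 further: channel flux triggered by added potassium and thallium sulfate stimulus; B-score of peak minus minimum fluorescence over baseline after thallium stimulus; more negative B-score means stronger Kir2.1 block with less thallium influx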
# KCNK3 block: human KCNK3 channel inhibition, primary screen | O14649 | CHO-KCNK3 thallium flux, FluxOR fluorescence; active compounds read low | B-score at 10 µM | hit rate 0.84% among 340,000 | AID 602410;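 active means B-score under library mean minus 4 SD, starting fluorescence ratio at most library mean plus 5 SD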;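 further: more negative B-score means stronger inhibition of thallium flux through KCNK3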
# KCNQ1 inh: human KCNQ1 channel inhibition | CHO-K1 KCNQ1, FluxOR thallium flux fluorescence; active compounds read high | B-score at 10 µM | hit rate 1.3% among 310,000;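 active means compounds whose thallium flux B-score, printed positive for inhibition, exceeds three library SD while starting fluorescence stays within three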;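 further: channel opened by potassium depolarization with thallium stimulus after 20 min compound exposure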
# KCNQ1 pot: potentiates or activates the human KCNQ1 potassium channel. B-score at 10 µM. hit rate 0.35% among 310,000. CHO-K1 KCNQ1, thallium flux FluxOR fluorescence; active compounds read high. AID 2648;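 active means fluorescence ratio B-score, a plate-corrected score, at least three library SD, with initial intensity B-score within 5 SD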
#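 Assay system: stable KCNQ1 CHO-K1 line; medium: assay buffer, equal DMSO in all wells; timing: 90 min dye loading and 20 min compound exposure, both at room temperature; technique: kinetic FluxOR thallium fluorescence, 10-s 1-Hz baseline, 110-s post-stimulus read; read-out basis: B score of baseline-normalized fluorescence ratio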
# hERG rescue: compounds protecting human hERG from proarrhythmic drug block; Q12809; CHO-hERG, FluxOR thallium flux, dofetilide IC70 present; activation (rescue from dofetilide block), less the hit threshold, % at 10 µM; hit rate 0.51% among 310,000; AID 1511;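 active means activation above the mean of controls blocked by dofetilide plus 5 SD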;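 further: thallium influx through hERG after potassium depolarization seen as dye fluorescence rise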
# KCNK9 block conf: confirmation of human KCNK9 potassium channel inhibitors | shares compounds with KCNK9 block | HEK293 KCNK9 cells, FluxOR thallium flux fluorescence | inhibition, % at 10 µM | hit rate 43% among 4,900;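 active means thallium signal inhibited by more than 5 SD of the compound-free buffer control wells, on both duplicate plates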;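 further: 0% = assay buffer control wells without compound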
# Kir2-1 spec: tests whether KCNK9 modulators also affect mouse Kir2.1; shares compounds with KCNK9 block; Kir2.1 cells, FluxOR thallium flux fluorescence; inhibition, % at 10 µM; hit rate 4% among 4,900;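 active means thallium signal drop more than 5 SD beyond the mean of the no-compound control wells, seen in both duplicate plates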;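 further: signal is fluorescence rise after thallium addition divided by baseline fluorescence; plate controls were assay buffer only for no effect and full block by chlorpromazine control for full effect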
# HEK293 Tl ctr: second check of KCNK9 modulator effects in non-induced HEK293 cells | shares compounds with KCNK9 block | hit rate 40% among 4,900 | inhibition, % at 10 µM | FluxOR thallium flux | AID 492997;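 active means thallium signal drop beyond 5 SD of the untreated control mean, on both duplicate plates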;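 further: plate controls were buffer only IC0 wells for no effect and SID17386958 at its maximal inhibitory level for full effect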
# * = called active by the depositor; i = inactive; / = no result given. Hits are enriched below; roughly 3.8% of the tested compounds scored in any of these assays.
SMILES,KCNK9 block,Kir21 inh,KCNK3 block,KCNQ1 inh,KCNQ1 pot,hERG rescue,KCNK9 block conf,Kir2-1 spec,HEK293 Tl ctr
Cc1ccc(C)c2c1cc(C)c1nnc(SCC(=O)Nc3nc4c(s3)CCCC4)n12,i,-0.03,i,i,i,-3.5,/,/,/
O=C(NCc1ccccc1)C1=C[C@H](C2CCCCC2)C[C@H](OCCCCO)O1,i,-0.55,i,i,i,-7.0,i,i,i
COCCN(CCOc1cc(C)cc(C)c1)Cc1ccc(Cl)cc1,i,-1.95,i,i,i,-8.7,i,i,i
CCCc1cc(=O)oc2cc(C)cc(OC(C)C(=O)NCC(O)c3ccccc3)c12 (centres undefined),i,-0.56,i,i,i,-6.8,/,/,/
CC1CCC(C(C)C)C(OC(=O)Cn2c(-c3ccccc3)[n+](C)c3ccccc32)C1 (centres undefined),-8.77*,-7.64*,i,i,i,-24.7,64.5%*,73.5%*,i
C=CCc1cc(C)ccc1OCCOCCC(C(=O)OCC)C(=O)OCC,i,-8.63*,i,i,i,-13.2,i,i,i
O=C(COC(=O)/C=C/c1ccc([N+](=O)[O-])cc1)NCC1CCCCC1,/,/,i,/,/,/,/,/,/
COc1cc(OC)cc(C(=O)NCC(=O)OC2CCCCC2=O)c1 (centres undefined),/,/,i,/,/,/,/,/,/
Cc1cc(NC(=O)CN2C(=O)N(C)C3(CCCCC3)C2=O)ccc1Br,/,/,i,/,/,/,/,/,/
O=C(CCn1c(=S)oc2ccccc21)Nc1cccc(O)c1,i,-3.41,i,i,i,-8.2,/,/,/
CCCC(=O)Nc1nc(C)c(-c2csc(Nc3cc(OC)ccc3OC)n2)s1,-16.5*,0.8,i,i,i,-12.6,i,i,i
O=C(CC1NCCNC1=O)Nc1ccc([N+](=O)[O-])cc1 (centres undefined),i,-0.97,i,i,i,-4.1,/,/,/
O=C(c1ccc(Cl)c(S(=O)(=O)N2CCOCC2)c1)N1CCN(c2ccccc2)CC1,i,0.5,i,i,i,-4.0,/,/,/
CCCCN(CCCC)CCNC(=O)CN1C(=O)COc2ccc(S(=O)(=O)N3CCC(C)CC3)cc21,i,-1.87,i,i,i,-5.8,/,/,/
CC(C)CSC1=NSC2=NC(=O)/C(=C\c3ccccc3)C(=N)N12,i,1.25,i,i,20*,21.9*,i,i,i
CC(=O)n1cc([C@@H]2C=C(C(=O)NCc3ccccc3)O[C@H](OCCCCO)C2)c2ccccc21,i,0.87,i,i,i,-11.8,/,/,/
N#CC1(NC(=O)COc2cccnc2[N+](=O)[O-])CCCCC1,/,/,i,/,/,/,/,/,/
COCC1CCN(C(=O)c2cc(COc3ccc(F)cc3F)on2)C1 (centres undefined),i,0.45,i,i,i,0.7,/,/,/
O=[N+]([O-])c1ccccc1S(=O)(=O)N1CCCc2ccccc21,i,-3.02,i,i,i,-3.9,/,/,/
COc1ccccc1C(=O)Oc1ccc(C(C)C)cc1,i,-1.9,i,i,i,-3.4,i,i,29.5%*
COc1ccc(F)cc1C(=O)C1CCCN(C(=O)c2cccc(N(C)C)c2)C1 (centres undefined),i,0.06,i,i,i,-16.6,i,i,i
Cc1ccc(C)c(C(=O)COC(=O)Cn2c(C)csc2=O)c1,i,-0.93,i,i,i,-10.8,/,/,/
Cc1ccc2c(CN3CCCCC3)cc(=O)oc2c1C,i,-0.78,i,i,i,-4.2,i,i,i
OCCNCc1c(OCc2ccc(Cl)cc2)ccc2ccccc12,-19*,-6.85*,i,i,i,-17.6,76.5%*,41.5%*,31.0%*
Cc1ccc(CN2CCSc3ccc(C(=O)NC4CCCC4)cc32)cc1,-11*,1,i,i,i,-7.7,52.5%*,i,31.0%*
SMILES,KCNK9 block,Kir21 inh,KCNK3 block,KCNQ1 inh,KCNQ1 pot,hERG rescue,KCNK9 block conf,Kir2-1 spec,HEK293 Tl ctr
CCN(CC)S(=O)(=O)c1cc(NC(=O)Cc2ccc(S(=O)(=O)N3CCOCC3)s2)ccc1Cl,/,/,i,/,/,/,/,/,/
O=C1CCc2cc(S(=O)(=O)Nc3ccccc3)cc3c2N1CCC3,i,0.54,i,i,i,-12.6,/,/,/
c1ccc(CN2CCN(c3nc(-c4ccccn4)nc4ccccc34)CC2)cc1,i,-0.91,i,i,i,-5.8,/,/,/
CCOC(=O)Cn1c(=NC(=O)CSC(C)=O)sc2ccccc21,-8.17*,-0.93,i,i,i,-12.2,48.5%*,i,40.0%*
CSc1c(CC(=O)Nc2ccccc2)n(C)c2ccccc12,i,0,i,i,i,-5.6,/,/,/
COc1ccc(OCC(=O)Nc2c3c(nn2-c2ccccc2)CS(=O)(=O)C3)cc1,i,1,i,i,i,-10.8,/,/,/
O=C(Nc1ccc(N2CCOCC2)c(Cl)c1)c1ccccc1Cl,i,-0.42,i,i,i,-4.8,/,/,/
COc1cc(-c2nnc(SCC(=O)NC3CCCC3)n2C)cc(OC)c1O,i,-1.27,i,i,i,-12.0,/,/,/
COC(=O)[C@H](CC(C)C)NC(=O)Nc1ccccc1F,i,-1.03,i,i,i,0.1,/,/,/
Cc1ccc(NS(=O)(=O)c2c(C)nc3sccn3c2=O)c(C)c1,i,0.3,i,i,i,-6.3,/,/,/
CCOC(=O)C1(Cc2ccc(Cl)cc2)CCN(C(=O)c2cc(C)nc(C)n2)CC1,i,0.37,i,i,i,-0.3,/,/,/
